Results taken from ChEMBL document CHEMBL1122578, “A colon-specific drug-delivery system based on drug glycosides and the glycosidases of colonic bacteria” (J Med Chem, 1984).

How the values were obtained:
Assay type in all cases: functional, organism-based
[1] = system: Rattus norvegicus; assay: Recovery of steroid from small intestine at 3h after administration of 7.5 mg of the compound
How it was run: (§1)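 Male Sprague-Dawley rats (ca. 250 g), fasted 16 h, water withdrawn ≥30 min before dosing; glucoside 7.5 mg by gastric intubation in 0.5 mL water/95% EtOH (3:1). Killed by CO2 then thoracotomy at 3–6 h; small intestine and cecum removed. Contents (MeOH) and tissues (0.01 M KH2PO4) homogenized with internal-standard steroid, centrifuged, filtered, quantified by C-18 HPLC-UV (MeOH/0.01 M KH2PO4 56.5:43.5); mean of four animals.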

[2] = system: Rattus norvegicus; assay: Recovery of steroid from cecum at 5 hr after administration of 7.5 mg of the compound; settings: Caecum; how it was run: as §1
[3] = system: Rattus norvegicus; assay: Recovery of steroid from cecum at 6 hr after administration of 7.5 mg of the compound; settings: Caecum; how it was run: as §1
[4] = system: Rattus norvegicus; assay: Recovery of steroid from small intestine at 4 hr after administration of 7.5 mg of the compound; how it was run: as §1
[5] = system: Rattus norvegicus; assay: Recovery of steroid from small intestine at 6 hr after administration of 7.5 mg of the compound; how it was run: as §1
[6] = system: Rattus norvegicus; assay: Recovery of steroid from small intestine at 5 hr after administration of 7.5 mg of the compound; how it was run: as §1
[7] = system: Rattus norvegicus; assay: Recovery of steroid from cecum at 3h after administration of 7.5 mg of the compound; settings: Caecum; how it was run: as §1
[8] = system: Rattus norvegicus; assay: Recovery of steroid from cecum at 4 hr after administration of 7.5 mg of the compound; settings: Caecum; how it was run: as §1
[9] = system: Rattus norvegicus; assay: Recovery of glucoside from small intestine at 3h after administration of 7.5 mg of the compound; how it was run: as §1
[10] = system: Rattus norvegicus; assay: Recovery of glucoside from cecum at 6 hr after administration of 7.5 mg of the compound; settings: Caecum; how it was run: as §1
[11] = system: Rattus norvegicus; assay: Recovery of glucoside from cecum at 3h after administration of 7.5 mg.; settings: Caecum; how it was run: as §1
[12] = system: Rattus norvegicus; assay: Recovery of glucoside from cecum at 5 hr after administration of 7.5 mg of the compound; settings: Caecum; how it was run: as §1
[13] = system: Rattus norvegicus; assay: Recovery of glucoside from small intestine at 6 hr after administration of 7.5 mg of the compound; how it was run: as §1
[14] = system: Rattus norvegicus; assay: Recovery of glucoside from small intestine at 5 hr after administration of 7.5 mg of the compound; how it was run: as §1
[15] = system: Rattus norvegicus; assay: Recovery of glucoside from cecum at 4 hr after administration of 7.5 mg of the compound; settings: Caecum; how it was run: as §1
[16] = system: Rattus norvegicus; assay: Recovery of glucoside from small intestine at 4 hr after administration of 7.5 mg of the compound; how it was run: as §1
[17] = system: Rattus norvegicus; assay: Recovery of glucoside from cecum at 3h after administration of 7.5 mg of the compound; settings: Caecum; how it was run: as §1

| SMILES | Recovery [1] | Recovery [2] | Recovery [3] | Recovery [4] | Recovery [5] | Recovery [6] | Recovery [7] | Recovery [8] | Recovery [9] | Recovery [10] | Recovery [11] | Recovery [12] | Recovery [13] | Recovery [14] | Recovery [15] | Recovery [16] | Recovery [17] |
| --- | --- | --- | --- | --- | --- | --- | --- | --- | --- | --- | --- | --- | --- | --- | --- | --- | --- |
| C[C@@H]1C[C@H]2[C@@H]3CCC4=CC(=O)C=C[C@]4(C)[C@@]3(F)[C@@H](O)C[C@]2(C)[C@@]1(O)C(=O)CO | 0.13 mg | 2.24 mg | 1.66 mg | 0.11 mg | 0.18 mg | 0.12 mg | 0.09 mg | 0.05 mg |  |  |  |  |  |  |  |  |  |
| C[C@]12C=CC(=O)C=C1CC[C@@H]1[C@@H]2[C@@H](O)C[C@@]2(C)[C@H]1CC[C@]2(O)C(=O)CO | 0.3 mg | 0.57 mg | 0.29 mg | 0.18 mg | 0.03 mg | 0.09 mg | 0 mg | 0 mg |  |  |  |  |  |  |  |  |  |
| C[C@@H]1CC2C3CCC4=CC(=O)C=CC4(C)[C@@]3(F)C(O)CC2(C)[C@@]1(O)C(=O)CO[C@@H]1O[C@H](CO)[C@@H](O)[C@H](O)[C@H]1O (some centres not stated) |  |  |  |  |  |  |  |  | 5.61 mg | 0.04 mg | 0.21 mg | 0.23 mg | 0.94 mg | 0.24 mg | 0.02 mg | 5 mg |  |
| C[C@]12C=CC(=O)C=C1CC[C@@H]1[C@@H]2C(O)C[C@@]2(C)[C@H]1CC[C@]2(O)C(=O)CO[C@@H]1O[C@H](CO)[C@@H](O)[C@H](O)[C@H]1O (some centres not stated) |  |  |  |  |  |  |  |  | 1.57 mg | 0.06 mg |  | 0 mg | 0.18 mg | 0.19 mg | 0 mg | 1.73 mg | 0 mg |
